Reference: ChEMBL document CHEMBL1122162, “Carbocyclic analogue of 3-deazaadenosine: a novel antiviral agent using S-adenosylhomocysteine hydrolase as a pharmacological target” (1982)
Values after ≈ are worked out from the molar mass of the structure shown. Active and inactive are the calls of the source. The rule behind the calls is not given here.

Experiments:
Mus musculus [1] = species on record: Mus musculus; assay: In vitro antiviral activity against herpes simplex virus type 1 (strain E-377) grown in mouse fibroblasts cells, clone L-929, expressed as virus ration (VR); type: functional, Fibroblast
Rattus norvegicus [2] = species on record: Rattus norvegicus; assay: Inhibition of oncogenic transformation expressed as number of foci on day 5 in HL-23 virus infected rat kidney cells (NRK 153C17) at 0 uM; type: functional
Procedure, shortened: (§1)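 NRK 153 C1 7 rat kidney cells infected with HL-23 virus in the presence of compound at 0–4 μM. Foci were stained with Giemsa and counted per dish on day 5. % inhibition was derived from focus counts relative to the untreated dish.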

Rattus norvegicus [3] = species on record: Rattus norvegicus; assay: Percent inhibition of oncogenic transformation of HL-23 virus infected rat kidney cells (NRK 153C17) at 1 uM; type: functional; procedure, shortened: as §1
Rattus norvegicus [4] = species on record: Rattus norvegicus; assay: Inhibition of oncogenic transformation expressed as %control cell number on day 3 in HL-23 virus infected rat kidney cells (NRK 153C17) at 4 uM; type: functional
Procedure, shortened: (§2)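 Normal rat kidney cells (NRK 153 C1 7) infected with HL-23 virus, a C-type virus isolated from human acute myelogenous leukemia cells, and exposed to compound at 0–4 μM. Cell number determined on day 3 and expressed as % of control.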

Mus musculus [5] = species on record: Mus musculus; assay: Minimum Inhibitory concentration of the drug required for 50% inhibition of vaccinia virus (strain Lederle chorioallantoic) -induced cytopathogenic effects in infected cell cultures.; type: functional
Rattus norvegicus [6] = species on record: Rattus norvegicus; assay: Inhibition of oncogenic transformation expressed as number of foci on day 5 in HL-23 virus infected rat kidney cells (NRK 153C17) at 2 uM; type: functional; procedure, shortened: as §1
Rattus norvegicus [7] = species on record: Rattus norvegicus; assay: Inhibition of oncogenic transformation expressed as %control cell number on day 3 in HL-23 virus infected rat kidney cells (NRK 153C17) at 2 uM; type: functional; procedure, shortened: as §2
Rattus norvegicus [8] = species on record: Rattus norvegicus; assay: Percent inhibition of oncogenic transformation of HL-23 virus infected rat kidney cells (NRK 153C17) at 0 uM; type: functional; procedure, shortened: as §1
Rattus norvegicus [9] = species on record: Rattus norvegicus; assay: Percent inhibition of oncogenic transformation of HL-23 virus infected rat kidney cells (NRK 153C17) at 2 uM; type: functional; procedure, shortened: as §1
Rattus norvegicus [10] = species on record: Rattus norvegicus; assay: Inhibition of oncogenic transformation expressed as %control cell number on day 3 in HL-23 virus infected rat kidney cells (NRK 153C17) at 0.25 uM; type: functional; procedure, shortened: as §2
Rattus norvegicus [11] = species on record: Rattus norvegicus; assay: Inhibition of oncogenic transformation expressed as %control cell number on day 3 in HL-23 virus infected rat kidney cells (NRK 153C17) at 1 uM; type: functional; procedure, shortened: as §2
Mus musculus [12] = species on record: Mus musculus; assay: Effect in mouse infected with vaccinia virus; observed effects seen; type: functional, organism-based
Rattus norvegicus [13] = species on record: Rattus norvegicus; assay: Percent inhibition of oncogenic transformation of HL-23 virus infected rat kidney cells (NRK 153C17) at 4 uM; type: functional; procedure, shortened: as §1
Rattus norvegicus [14] = species on record: Rattus norvegicus; assay: Inhibition of oncogenic transformation expressed as number of foci on day 5 in HL-23 virus infected rat kidney cells (NRK 153C17) at 1 uM; type: functional; procedure, shortened: as §1
Rattus norvegicus [15] = species on record: Rattus norvegicus; assay: Percent inhibition of oncogenic transformation of HL-23 virus infected rat kidney cells (NRK 153C17) at 0.5 uM; type: functional; procedure, shortened: as §1
Rattus norvegicus [16] = species on record: Rattus norvegicus; assay: Inhibition of oncogenic transformation expressed as number of foci on day 5 in HL-23 virus infected rat kidney cells (NRK 153C17) at 0.25 uM; type: functional; procedure, shortened: as §1
Mus musculus [17] = species on record: Mus musculus; assay: Effect in mouse infected with herpes simplex virus type-1; observed effects diminished with time; type: functional, organism-based
Rattus norvegicus [18] = species on record: Rattus norvegicus; assay: Inhibition of oncogenic transformation was assayed by infecting normal rat kidney cells (NRK 153C17) with HL-23 virus and counting the %control cell number on day 3 at a concentration of 0 uM; type: functional; procedure, shortened: as §2
Rattus norvegicus [19] = species on record: Rattus norvegicus; assay: Inhibition of oncogenic transformation expressed as number of foci on day 5 in HL-23 virus infected rat kidney cells (NRK 153C17) at 4 uM; type: functional; procedure, shortened: as §1
Mus musculus [20] = species on record: Mus musculus; assay: In vitro antiviral activity against vaccinia virus (strain Lederle chorioallantoic) grown in mouse fibroblasts cells, clone L-929, expressed as VR; type: functional, Fibroblast
Rattus norvegicus [21] = species on record: Rattus norvegicus; assay: Inhibition of oncogenic transformation expressed as %control cell number on day 3 in HL-23 virus infected rat kidney cells (NRK 153C17) at 0.5 uM; type: functional; procedure, shortened: as §2
Mus musculus [22] = species on record: Mus musculus; assay: Minimum Inhibitory concentration of the drug required for 50% inhibition of herpes simplex virus type 1 (strain E-377) -induced cytopathogenic effects in infected cell cultures.; type: functional
Mus musculus [23] = species on record: Mus musculus; assay: In vitro antiviral activity against herpes simplex virus type 1 (strain E-377) grown in mouse fibroblasts cells, clone L-929, expressed as virus rating (VR); type: functional, Fibroblast
Rattus norvegicus [24] = species on record: Rattus norvegicus; assay: Inhibition of oncogenic transformation expressed as number of foci on day 5 in HL-23 virus infected rat kidney cells (NRK 153C17) at 0.5 uM; type: functional; procedure, shortened: as §1
Rattus norvegicus [25] = species on record: Rattus norvegicus; assay: Percent inhibition of oncogenic transformation of HL-23 virus infected rat kidney cells (NRK 153C17) at 0.25 uM; type: functional; procedure, shortened: as §1
Mus musculus [26] = species on record: Mus musculus; assay: Minimum Inhibitory concentration of the drug required for 50% inhibition vaccinia virus (strain Lederle chorioallantoic)-induced cytopathogenic effects in infected cell cultures.; type: functional
Mus musculus [27] = species on record: Mus musculus; assay: Effect in mouse infected with herpes simplex virus type-1; observed effects seen; type: functional, organism-based

Which Virus rating (Mus musculus [1]) does the source give for `Nc1nccc2c1ncn2[C@@H]1O[C@H](CO)[C@@H](O)[C@H]1O` here?
The Virus rating was 0.5.

What does the source list for `Nc1nccc2c1ncn2[C@@H]1C[C@H](CO)[C@@H](O)[C@H]1O` [3-DEAZAARISTEROMYCIN A]?
No. of foci per dish (Rattus norvegicus [2]): 115; inhibition at 1 µM (Rattus norvegicus [3]): 76%; Control cell number (Rattus norvegicus [4]): 53%; MIC (Mus musculus [5]): 1.9 µg/mL (≈ 7.19 µM); No. of foci per dish (Rattus norvegicus [6]): 9; Control cell number (Rattus norvegicus [7]): 71%; Inhibition (Rattus norvegicus [8]): 0%; inhibition at 2 µM (Rattus norvegicus [9]): 92%; Control cell number (Rattus norvegicus [10]): 100%; Control cell number (Rattus norvegicus [11]): 81%; Activity (Mus musculus [12]): observed effects seen; inhibition at 4 µM (Rattus norvegicus [13]): 99%; No. of foci per dish (Rattus norvegicus [14]): 28; inhibition at 0.5 µM (Rattus norvegicus [15]): 44%; No. of foci per dish (Rattus norvegicus [16]): 64; Activity (Mus musculus [17]): + to +/-; Control cell number (Rattus norvegicus [18]): 100%; No. of foci per dish (Rattus norvegicus [19]): 1; Virus rating (Mus musculus [20]): 2.8; Control cell number (Rattus norvegicus [21]): 96%; MIC (Mus musculus [22]): 238 µg/mL (≈ 901 µM); Virus rating (Mus musculus [23]): 1.1; No. of foci per dish (Rattus norvegicus [24]): 65; inhibition at 0.25 µM (Rattus norvegicus [25]): 44%

Which results are given for `Nc1ncnc2c1ncn2[C@@H]1O[C@H](CO)[C@@H](O)[C@@H]1O` [VIDARABINE]?
MIC (Mus musculus [26]): 19.2 µg/mL (≈ 71.8 µM); Activity (Mus musculus [12]): Active; Virus rating (Mus musculus [20]): 1.2; MIC (Mus musculus [22]): 2.1 µg/mL (≈ 7.86 µM); Virus rating (Mus musculus [23]): 3.2; Activity (Mus musculus [27]): Active
